Measured values as given in ChEMBL document CHEMBL4368914, “Tricyclic Indazoles-A Novel Class of Selective Estrogen Receptor Degrader Antagonists” (J Med Chem, 2019).
pIC50: −log10 of the molar value.

Legend:
Estrogen receptor = target: T1, Estrogen receptor (Homo sapiens, UniProt P03372); experiment: Induction of ERalpha degradation in human MCF7 cells after 18 to 24 hrs by in multiplexed cell assay; assay type: cell-based
T1 sequence (P03372 whole entry): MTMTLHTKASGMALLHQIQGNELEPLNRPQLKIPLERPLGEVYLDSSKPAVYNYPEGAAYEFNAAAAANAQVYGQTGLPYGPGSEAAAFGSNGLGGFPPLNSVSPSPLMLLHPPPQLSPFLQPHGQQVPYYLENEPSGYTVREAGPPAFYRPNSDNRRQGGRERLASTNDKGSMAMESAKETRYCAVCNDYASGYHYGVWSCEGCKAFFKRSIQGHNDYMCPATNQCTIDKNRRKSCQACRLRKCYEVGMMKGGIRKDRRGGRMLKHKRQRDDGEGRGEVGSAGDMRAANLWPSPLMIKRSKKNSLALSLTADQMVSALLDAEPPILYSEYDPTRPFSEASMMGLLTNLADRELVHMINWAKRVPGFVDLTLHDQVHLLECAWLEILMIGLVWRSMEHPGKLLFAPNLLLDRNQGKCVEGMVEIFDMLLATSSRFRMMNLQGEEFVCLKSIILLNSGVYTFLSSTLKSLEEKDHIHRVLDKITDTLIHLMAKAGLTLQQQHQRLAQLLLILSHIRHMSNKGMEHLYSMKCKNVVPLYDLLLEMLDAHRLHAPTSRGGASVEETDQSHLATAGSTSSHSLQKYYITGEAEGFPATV
Summary of the method: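 MCF-7 cells were kept at 37 °C, 5% CO₂ in phenol red-free RPMI1640 with 5% charcoal-stripped FCS and 2 mmol/L glutamine. Compounds came from 10 mmol/L DMSO stocks.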

[1] = Solubility of the compound in phosphate buffer at pH 7.4 after 24 hrs; assay type: physicochemical
Summary of the method: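 Solubility in aqueous phosphate buffer at pH 7.4 after 24 h at 25 °C.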

[2] = Intrinsic clearance in human hepatocytes assessed per million cells; assay type: ADME, cell-based, Hepatocyte; conditions: read-out: CLH
Summary of the method: (§1)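 Rate of metabolism (µl/min/10⁶ cells) measured from DMSO stock in isolated hepatocytes diluted to 1x10⁶ cells/mL.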

Mus musculus = experiment: In vivo antagonist activity at ERalpha in tumor of human MCF7 cells xenografted in SCID CB17 mouse assessed as reduction in normalized PR levels at 5 mg/kg, po administered once daily for 3 days measured after 24 hrs post last dose by Western blot analysis relative to control; assay type: functional; set-up: scale not given: the % may be the effect or the level left
Summary of the method: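 Male SCID mice carried a 0.5 mg/21 day s.c. estrogen pellet, with 5x10^6 MCF-7 cells implanted s.c. in the hind flank 24 h later. Groups of 5 were randomised at 0.5–0.8 cm³ and gavaged once daily for 3 d in PEG400/Captisol/water vehicle at 10 ml/kg. Tumours were taken 24 h post-dose, and PR was read by Western blot normalized to vinculin.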

[3] = Clearance in rat at 0.5 mg/kg, iv or 1 mg/kg, po; assay type: ADME, organism-based; conditions: in vivo
Summary of the method: (§2)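 Single IV dose of 0.5 mg/kg and oral dose of 1 mg/kg in rat and dog. Both routes were formulated in 5% DMSO:95% hydroxypropyl β-cyclodextrin (30% w/v), at 1 mL/kg IV and 4 mL/kg PO.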

Cytochrome P450 2C19 = Cytochrome P450 2C19 (Homo sapiens, UniProt P33261); experiment: Inhibition of CYP2C19 in human liver microsomes; assay type: ADME
Cytochrome P450 2C19, sequence (P33261 whole entry, canonical isoform): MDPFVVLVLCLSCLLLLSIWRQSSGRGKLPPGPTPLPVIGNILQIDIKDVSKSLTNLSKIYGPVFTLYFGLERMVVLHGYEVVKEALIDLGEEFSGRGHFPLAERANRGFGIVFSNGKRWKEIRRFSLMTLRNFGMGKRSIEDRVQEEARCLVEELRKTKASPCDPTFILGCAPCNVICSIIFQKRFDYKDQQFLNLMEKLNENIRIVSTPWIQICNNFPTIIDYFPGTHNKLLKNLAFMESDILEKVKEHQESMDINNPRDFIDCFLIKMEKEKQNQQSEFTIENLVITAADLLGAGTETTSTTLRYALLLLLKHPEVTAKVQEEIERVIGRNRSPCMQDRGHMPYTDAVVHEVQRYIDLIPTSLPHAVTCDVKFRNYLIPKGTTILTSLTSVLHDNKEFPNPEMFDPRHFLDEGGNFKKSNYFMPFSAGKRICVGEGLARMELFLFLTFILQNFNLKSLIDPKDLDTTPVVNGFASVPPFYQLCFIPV
Summary of the method: (§3)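 High-throughput human liver microsome assay across a panel of five CYP isoforms, giving IC50.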

[4] = Toxicity in SCID CB17 mouse xenografted with human MCF7 cells at 20 mg/kg, po administered once daily and measured on day 20 of dosing; conditions: in vivo, 20 d
[5] = Clearance in dog at 0.5 mg/kg, iv or 1 mg/kg, po; assay type: ADME, organism-based, Canis lupus familiaris; conditions: in vivo; summary of the method: as §2
[6] = Apparent permeability in human Caco2 cells at 10 uM; assay type: ADME, cell-based; conditions: Caco-2
Summary of the method: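 Compound at 10 μM incubated on cultured Caco-2 or MDCK cells. Permeability was measured apical-to-basolateral and basolateral-to-apical, and efflux ratio was taken as (B to A)/(A to B).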

[7] = Intrinsic clearance in rat hepatocytes assessed per million cells; assay type: ADME, cell-based, Hepatocyte; conditions: read-out: CLH; summary of the method: as §1
[8] = Glutathione reactivity in human liver microsomes assessed as GSH trapping ratio of compound to clozapine; assay type: ADME, Microsome
Summary of the method: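 Glutathione trapping in human liver microsomes, expressed as a ratio to clozapine.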

Cytochrome P450 1A2 = target: T2, Cytochrome P450 1A2 (Homo sapiens, UniProt P05177); experiment: Inhibition of CYP1A2 in human liver microsomes; assay type: ADME; summary of the method: as §3
T2 sequence (P05177 whole entry): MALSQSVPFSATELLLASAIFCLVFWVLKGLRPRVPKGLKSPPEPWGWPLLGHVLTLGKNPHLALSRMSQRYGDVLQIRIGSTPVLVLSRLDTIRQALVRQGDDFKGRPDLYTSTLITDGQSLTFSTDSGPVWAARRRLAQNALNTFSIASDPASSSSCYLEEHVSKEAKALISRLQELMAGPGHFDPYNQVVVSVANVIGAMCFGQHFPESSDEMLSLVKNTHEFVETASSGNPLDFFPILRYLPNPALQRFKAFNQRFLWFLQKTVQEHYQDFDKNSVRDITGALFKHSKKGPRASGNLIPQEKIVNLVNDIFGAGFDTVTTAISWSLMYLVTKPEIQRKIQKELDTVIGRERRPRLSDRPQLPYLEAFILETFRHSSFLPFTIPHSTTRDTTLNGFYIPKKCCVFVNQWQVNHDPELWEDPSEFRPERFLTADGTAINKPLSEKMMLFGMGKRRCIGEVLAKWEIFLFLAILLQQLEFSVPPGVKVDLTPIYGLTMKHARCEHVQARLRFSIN

[9] = target: T3, Estrogen receptor (Homo sapiens) (UniProt P03372); experiment: Induction of ERalpha degradation in human MCF7 cells after 24 hrs by Western blot analysis; assay type: cell-based
T3 sequence (whole entry): T1 sequence (P03372 whole entry)
Summary of the method: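 MCF-7 cells in phenol red-free RPMI1640 with 5% charcoal-stripped FCS and 2 mmol/L glutamine (37 °C, 5% CO₂) exposed to a range of concentrations for 24 h. Total protein extracted and immunoblotted with anti-ER (SP1) and GAPDH antibodies diluted in 5% milk-PBS-Tween. Detection by enhanced chemiluminescent HRP substrate and imager.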

[10] = Oral bioavailability in dog at 1 mg/kg; assay type: ADME, organism-based, Canis lupus familiaris; conditions: in vivo; summary of the method: as §2
MCF7 = experiment: Antitumor activity against human MCF7 cells xenografted in SCID CB17 mouse assessed as tumor growth inhibition at 20 mg/kg, po administered once daily and measured on day 20 of dosing relative to control; conditions: read-out: TGI
[11] = Stability in pH 1 deuterated buffer assessed as compound remaining after 8 days by 1H NMR spectroscopy; assay type: physicochemical; conditions: pH 4 deuterated buffer, in the assay text read “pH 4” for “pH 1”, read-out: Stability
Summary of the method: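 Compound diluted from a 25 mM DMSO-d6 stock to a final 1 mM in each deuterated buffer. Followed by ¹H NMR (500 MHz, water suppression, 64 scans) and LC-MS at 0, 24, 72 and 192 h (8 days).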

SMILES: C[C@@H]1Cc2c(ccc3[nH]ncc23)[C@@H](c2c(F)cc(/C=C/C(=O)O)cc2F)N1CC(C)(C)F
- pIC50 (Estrogen receptor): 9.60
- solubility at 24 h [1]: > 1000 µM
- hepatocyte CLint [2]: 17 µL/min/1e6 cells
- Activity (Mus musculus): 74%
- clearance [3]: 23 mL/min/kg
- pIC50 (Cytochrome P450 2C19): < 4.52
- Activity [4]: Non-Toxic
- clearance [5]: 5.9 mL/min/kg
- Papp at 10 µM [6]: 6.9 ×10⁻⁶ cm/s
- hepatocyte CLint [7]: 26 µL/min/1e6 cells
- Ratio [8]: < 0.04
- pIC50 (Cytochrome P450 1A2): < 4.52
- Activity [9]: Dose-dependent effect
- bioavailability [10]: 45%
- inhibition in vivo at 20 mg/kg (MCF7): 80%
- remaining at 192 h [11]: 58%
